The record followed here is ChEMBL document CHEMBL1240382, “Elucidation of the pharmacokinetic/pharmacodynamic determinant of colistin activity against Pseudomonas aeruginosa in murine thigh and lung infection models” (Antimicrob Agents Chemother, 2010).

What all share (format): ADME, organism-based
Holding throughout (conditions): in vivo

Data set [1] concerns Mus musculus. The data set can be described thus: Tmax in Pseudomonas aeruginosa infected neutropenic Swiss mouse at 5 mg/kg, sc. Set-up: dose 5 mg/kg, route subcutaneous. In outline:
(§1)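 Single s.c. colistin (sulfate) dose (5, 10, 20 or 40 mg/kg) in neutropenic thigh-infected mice; central-vein blood at 6–8 times over 10 h, 4 mice per time; plasma colistin by HPLC (0.10–4.00 mg/liter calibration). Unbound levels from concentration-dependent fu (equilibrium dialysis, pH 7.4 phosphate buffer, 21 h, 37°C); parameters by noncompartmental analysis.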

Data set [2] deals with Mus musculus. Kind of data set: Cmax in Pseudomonas aeruginosa infected neutropenic Swiss mouse at 10 mg/kg, sc. Set-up: dose 10 mg/kg, route subcutaneous. In outline:
as §1

The subject of data set [3] is Mus musculus. The data set can be described thus: Cmax in Pseudomonas aeruginosa infected neutropenic Swiss mouse at 40 mg/kg, sc. Set-up: dose 40 mg/kg, route subcutaneous. In outline:
as §1

Data set [4] has as its system Mus musculus. Kind of data set: Half life in Pseudomonas aeruginosa infected neutropenic Swiss mouse at 10 mg/kg, sc. Set-up: dose 10 mg/kg, route subcutaneous. In a few lines: as §1
Data set [5] deals with Mus musculus. Kind of data set: Apparent volume of distribution to bioavailability in Pseudomonas aeruginosa infected neutropenic Swiss mouse at 5 mg/kg, sc. In outline:
as §1

The subject of data set [6] is Mus musculus. The data set can be described thus: Half life in Pseudomonas aeruginosa infected neutropenic Swiss mouse at 5 mg/kg, sc. Set-up: dose 5 mg/kg, route subcutaneous. In outline: as §1
The test system of data set [7] is Mus musculus. Kind of data set: Cmax in Pseudomonas aeruginosa infected neutropenic Swiss mouse at 20 mg/kg, sc. Set-up: dose 20 mg/kg, route subcutaneous. In a few lines: as §1
For data set [8], the system named is Mus musculus. The data set can be described thus: Cmax in Pseudomonas aeruginosa infected neutropenic Swiss mouse at 5 mg/kg, sc. Set-up: dose 5 mg/kg, route subcutaneous. In a few lines:
as §1

Data set [9] concerns Mus musculus. The data set can be described thus: Tmax in Pseudomonas aeruginosa infected neutropenic Swiss mouse at 40 mg/kg, sc. Set-up: dose 40 mg/kg, route subcutaneous. In outline: as §1
The test system of data set [10] is Mus musculus. Kind of data set: Half life in Pseudomonas aeruginosa infected neutropenic Swiss mouse at 40 mg/kg, sc. Set-up: dose 40 mg/kg, route subcutaneous. In outline: as §1
Data set [11] deals with Mus musculus. The data set can be described thus: Apparent volume of distribution to bioavailability in Pseudomonas aeruginosa infected neutropenic Swiss mouse at 40 mg/kg, sc. In a few lines: as §1
The subject of data set [12] is Mus musculus. The data set can be described thus: Tmax in Pseudomonas aeruginosa infected neutropenic Swiss mouse at 10 mg/kg, sc. Set-up: dose 10 mg/kg, route subcutaneous. In a few lines: as §1
For data set [13], the system named is Mus musculus. Kind of data set: Apparent volume of distribution to bioavailability in Pseudomonas aeruginosa infected neutropenic Swiss mouse at 20 mg/kg, sc. In a few lines: as §1
Data set [14] has as its system Mus musculus. Kind of data set: Apparent volume of distribution to bioavailability in Pseudomonas aeruginosa infected neutropenic Swiss mouse at 10 mg/kg, sc. In outline: as §1
The subject of data set [15] is Mus musculus. Kind of data set: Half life in Pseudomonas aeruginosa infected neutropenic Swiss mouse at 20 mg/kg, sc. Set-up: dose 20 mg/kg, route subcutaneous. In a few lines: as §1
Data set [16] has as its system Mus musculus. Kind of data set: Tmax in Pseudomonas aeruginosa infected neutropenic Swiss mouse at 20 mg/kg, sc. Set-up: dose 20 mg/kg, route subcutaneous. In outline: as §1

By Tmax is commonly meant the time at which the peak concentration occurs. The term Cmax denotes the peak of the concentration-time curve. For COLISTIMETHATE SODIUM, the time of peak concentration (Tmax) in data set [1] was determined as 1 h; in data set [9], 2 h; in data set [12], 0.5 h; in data set [16] it was 2 h. Moreover, the Cmax in data set [2] was determined as 1440 ng/mL; in data set [3], 8890 ng/mL; in data set [7], 3290 ng/mL; in data set [8], 310 ng/mL. Further, the t1/2 in [4] was 1.14 h; in data set [6], 0.298 h; in [10], 1.39 h; in [15], 1.34 h. Also, the Vc/F was found to be 10.1 L/kg in [5], 3.27 L/kg in [11], 4.88 L/kg in [13] and 4.63 L/kg in [14].
